pIC50: −log10 of the molar value.
How the values were obtained:
HepG2 = assay: Cytotoxicity against human HepG2 cells assessed as reduction in cell viability after 72 hrs by MTT assay; type: cell-based; settings: hepg2, 72 h
Summary of the method: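 HepG2 cells in RPMI with 10% FCS, L-glutamine and penicillin/streptomycin, 37 °C, 6% CO2. After 24 h, compounds in DMSO (final <0.5% v/v) added for 72 h, in duplicate. Precipitate checked, MTT (0.5 mg/mL) 2 h, formazan dissolved in DMSO, A570 with 630 nm reference. Viability as % of untreated control; CC50 from dose-response curve; doxorubicin positive control.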

[1] = Selectivity index, ratio of CC50 for human HepG2 cells to IC50 for axenic amastigote stage of Leishmania infantum; type: toxicity; settings: read-out: Ratio CC50/IC50
[2] = test system: Trypanosoma brucei brucei; assay: Selectivity ratio of IC50 for wild type bloodstream form of Trypanosoma brucei brucei S427 to substrate activity at recombinant type-1 nitroreductase in bloodstream form of Trypanosoma brucei brucei S427
Summary of the method: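 Bloodstream-form single-marker S427 grown at 37 °C in HMI9-T with 2.5 µg/mL G418. The NTR1-overexpressing line was also given 2.5 µg/mL phleomycin and induced with 1 µg/mL tetracycline 48 h before assay. Triplicate cultures seeded at 1×10^5 cells/mL with inhibitor; cell densities determined after 72 h to give EC50 for wild-type and NTR1 lines.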

[3] = Electrochemical behavior of the compound assessed as redox potential corrected toward normal hydrogen electrode by cyclic voltammetry; type: physicochemical
Leishmania infantum = assay: Antileishmanial activity against axenic amastigote stage of Leishmania infantum assessed as inhibition of parasite metabolic activity after 48 hrs by luciferase reporter gene based luminescence assay; type: functional, organism-based
Summary of the method: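 L. infantum promastigotes in log phase switched to RPMI 1640 pH 5.4 for 24 h at 24 °C, then 24 h at 37 °C to give axenic amastigotes. Seeded at 2.106 parasites/mL with compounds in DMSO (final <0.5% v/v), in duplicate, 48 h at 37 °C. Wells checked for precipitate, luciferase luminescence read, IC50 by non-linear regression as mean.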

[4] = Selectivity index, ratio of CC50 for human HepG2 cells to IC50 for trypomastigote stage of Trypanosoma brucei brucei AnTat 1.9; type: toxicity; settings: read-out: Ratio CC50/IC50
[5] = test system: Trypanosoma brucei brucei; assay: […] activity against wild type bloodstream form of Trypanosoma brucei brucei S427 after 72 hrs; type: functional, organism-based; settings: S427, 72 h
Summary of the method: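 Bloodstream-form T. brucei single marker S427 (T7RPOL TETR NEO) cultured at 37 °C in HMI9-T with 2.5 µg/mL G418. NTR1-overexpressing line kept in 2.5 µg/mL phleomycin and induced with 1 µg/mL tetracycline 48 h before the assay. Triplicate cultures seeded at 1×10^5 cells/mL with inhibitor; cell densities counted after 72 h to give EC50.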

[6] = test system: Trypanosoma brucei brucei; assay: Antitrypanosomal activity against trypomastigote stage of Trypanosoma brucei brucei AnTat 1.9 assessed as decrease in parasite viability after 69 hrs by Alamar blue assay; type: functional, organism-based; settings: AnTat 1.9, 69 h
Summary of the method: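 AnTat 1.9 in MEM with Earle's salts plus 0.5 mM mercaptoethanol, 1.5 mM L-cysteine, 0.05 mM bathocuproine sulfate and 20% heat-inactivated horse serum, 37 °C, 5% CO2. Seeded 2000 parasites/100 µL with compounds in DMSO, in duplicate, 69 h, then Alamar Blue for 5 h.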

THP-1 = assay: (§1) Cytotoxicity against human THP1 cells assessed as reduction in cell viability after 72 hrs by MTT assay; type: cell-based; settings: thp-1, 72 h
Summary of the method: (§2)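 THP1 cells in complete RPMI with PMA (final 50 ng/mL) at 10⁶ cells/mL, differentiated 48 h. Compounds in DMSO (final <0.5% v/v) then added for 72 h at 37 °C. MTT (0.5 mg/mL in FCS-free medium) 2 h, formazan dissolved in DMSO, A570 with 630 nm reference. Viability as % of untreated control; CC50 from dose-response curve; doxorubicin positive control.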

Leishmania donovani [7] = assay: Antileishmanial activity against intramacrophage amastigote stage of Leishmania donovani infected in human THP1 cells after 120 hrs by Giemsa staining based microscopy; type: functional, organism-based; settings: THP-1, 120 h
Summary of the method: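 THP-1 cells differentiated with PMA (final 50 ng/mL) for 48 h at 37 °C, 6% CO2. Infected 10:1 with L. donovani promastigotes acidified 24 h at 27 °C in Schneider 20% FCS pH 5.4. After 24 h, compounds added in duplicate (DMSO <0.5% v/v) for 120 h.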

Leishmania donovani [8] = assay: Antileishmanial activity against wild type promastigote stage of Leishmania donovani MHOM/SD/62/1S-CL2D LdBOB after 72 hrs by resazurin dye based assay; type: functional, organism-based
Summary of the method: (§3)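 Clonal L. donovani LdBOB promastigotes grown at 26 °C in modified M199. NTR1 and NTR2 overexpressers kept in nourseothricin 100 µg/mL. Triplicate 10 mL cultures seeded at 5×10^4 parasites/mL with drug for 72 h. Aliquots received 50 µM resazurin, read by fluorescence (ex 528/em 590 nm) after 4 h. Background-corrected 2-parameter fit gave EC50; at least two repeats, mean ± SD.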

[9] = Substrate activity at recombinant nitroreductase 2 in promastigote stage of Leishmania donovani MHOM/SD/62/1S-CL2D LdBOB assessed as inhibition of parasite growth after 72 hrs by resazurin dye based assay; summary of the method: as §3
[10] = Substrate activity at recombinant type-1 nitroreductase in promastigote stage of Leishmania donovani MHOM/SD/62/1S-CL2D LdBOB assessed as inhibition of parasite growth after 72 hrs by resazurin dye based assay; summary of the method: as §3
[11] = Selectivity index, ratio of CC50 for human HepG2 cells to IC50 for intramacrophage amastigote stage of Leishmania donovani infected in human THP1 cells; type: toxicity, cell-based; settings: read-out: Ratio CC50/IC50
[12] = Selectivity index, ratio of CC50 for human HepG2 cells to IC50 for promastigote stage of Leishmania donovani MHOM/IN/00/DEVI; type: toxicity; settings: read-out: Ratio CC50/IC50
[13] = as §1; type: cell-based, THP-1; settings: THP1 cells; summary of the method: as §2
Leishmania donovani [14] = assay: Antileishmanial activity against promastigote stage of Leishmania donovani MHOM/IN/00/DEVI assessed as inhibition of parasite metabolic activity after 72 hrs by MTT assay; type: functional, organism-based
Summary of the method: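 MHOM/IN/00/DEVI log-phase promastigotes in Schneider's medium with 20% FCS, 2 mM L-glutamine and antibiotics. Seeded at 10⁶ parasites/mL with compounds in DMSO (final <0.5% v/v), in duplicate, 72 h at 27 °C. MTT added for 4 h, stopped with 50% isopropanol–10% SDS, A570 read. IC50 by nonlinear regression, mean of three independent experiments.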

Structure (SMILES) | CC50 (HepG2) [nM] | selectivity ratio [1] | pIC50 (Leishmania infantum) | selectivity ratio [4] | pIC50 [6] | further results
O=[N+]([O-])c1c(CS(=O)(=O)c2ccccc2)nc2c(-c3ccc(C(F)(F)F)cc3)cc(Cl)cn12 | > 3900 |  |  |  |  | 
O=[N+]([O-])c1c(CS(=O)(=O)c2ccccc2)nc2c(-c3cccc(C(F)(F)F)c3)cc(Cl)cn12 | > 12500 | > 11.4 | 5.96 | > 312 | 7.40 | Ratio IC50 [2]: 2; Activity [3]: -0.67 V; pIC50 [5]: 7.05
COc1cccc2c1C(=O)c1c(O)c3c(c(O)c1C2=O)C[C@@](O)(C(=O)CO)C[C@@H]3O[C@H]1C[C@H](N)[C@H](O)[C@H](C)O1 [DOXORUBICIN] |  |  |  |  |  | CC50 (THP-1): 1400 nM
O=[N+]([O-])c1c(CS(=O)(=O)c2ccccc2)nc2c(-c3ccccc3)cc(Cl)cn12 | > 15600 | > 10 | 5.80 | > 25.6 | 6.21 | Activity [3]: -0.69 V
CCCCCCCCCCCCCCCCOP(=O)([O-])OCC[N+](C)(C)C [MILTEFOSINE] |  |  |  |  |  | CC50 (THP-1): > 40000 nM
O=[N+]([O-])c1c(CS(=O)(=O)c2ccccc2)nc2c(-c3cccs3)cc(Cl)cn12 | > 3900 |  |  |  |  | 
O=[N+]([O-])c1c(CS(=O)(=O)c2ccccc2)nc2c(-c3ccc(F)cc3)cc(Cl)cn12 | > 15600 | > 12 | 5.89 | > 50.3 | 6.51 | 
COc1ccc(-c2cc(Cl)cn3c([N+](=O)[O-])c(CS(=O)(=O)c4ccccc4)nc23)cc1 | > 3900 |  |  |  |  | 
Cc1ccc(C(=O)Nc2ccc(S(=O)(=O)O)c3cc(S(=O)(=O)O)cc(S(=O)(=O)O)c23)cc1NC(=O)c1cccc(NC(=O)Nc2cccc(C(=O)Nc3cc(C(=O)Nc4ccc(S(=O)(=O)O)c5cc(S(=O)(=O)O)cc(S(=O)(=O)O)c45)ccc3C)c2)c1 [SURAMIN] | > 100000 |  |  |  |  | 
O=[N+]([O-])c1c(CS(=O)(=O)c2ccccc2)nc2c(Br)cc(Br)cn12 | > 31000 | > 7.1 | 5.36 | > 10.7 | 5.54 | pIC50 (Leishmania donovani [7]): 5.26; CC50 (THP-1): > 25000 nM; Activity [3]: -0.59 V; pIC50 (Leishmania donovani [8]): 5.72; pIC50 [9]: 5.52; pIC50 [10]: 7.15; selectivity ratio [11]: > 5.6; selectivity ratio [12]: > 17.2
N#Cc1ccc(-c2cc(Cl)cn3c([N+](=O)[O-])c(CS(=O)(=O)c4ccccc4)nc23)cc1 | > 3900 |  |  |  |  | 
O=Cc1ccc(-c2cc(Cl)cn3c([N+](=O)[O-])c(CS(=O)(=O)c4ccccc4)nc23)cc1 | > 31200 | > 8.2 | 5.42 | > 390 | 7.10 | 
C[C@@H]1[C@H](O)[C@@H](C)/C=C/C=C/C=C/C=C/C=C/C=C/C=C/[C@H](O[C@@H]2O[C@H](C)[C@@H](O)[C@H](N)[C@@H]2O)C[C@@H]2O[C@](O)(C[C@@H](O)C[C@@H](O)[C@H](O)CC[C@@H](O)C[C@@H](O)CC(=O)O[C@H]1C)C[C@H](O)[C@H]2C(=O)O [AMPHOTERICIN B] |  |  |  |  |  | CC50 at 72 h [13]: > 62500 nM; pIC50 (Leishmania donovani [14]): 7.15
O=[N+]([O-])c1c(CS(=O)(=O)c2ccccc2)nc2c(-c3ccc(O)cc3)cc(Cl)cn12 | > 12500 | > 4.2 | 5.52 | > 30.5 | 6.39 | 
O=[N+]([O-])c1c(CS(=O)(=O)c2ccccc2)nc2c(Br)cc(Cl)cn12 |  |  |  |  |  | Activity [3]: -0.65 V
O=[N+]([O-])c1c(CS(=O)(=O)c2ccccc2)nc2c(-c3ccccc3C(F)(F)F)cc(Cl)cn12 | 22700 | 14.2 | 5.80 | 324 | 7.15 | 
O=[N+]([O-])c1c(CS(=O)(=O)c2ccccc2)nc2c(-c3ccc(F)cc3F)cc(Cl)cn12 | > 7800 |  |  |  |  | 
NCCC[C@](N)(C(=O)O)C(F)F [EFLORNITHINE, (S)-] | > 100000 |  |  | > 7.5 | 4.88 | 
O=[N+]([O-])c1c(CS(=O)(=O)c2ccccc2)nc2c(-c3ccc(Cl)cc3)cc(Cl)cn12 | > 3900 |  |  |  |  | 
O=[N+]([O-])c1c(CS(=O)(=O)c2ccccc2)nc2c(-c3cccc(F)c3)cc(Cl)cn12 | > 12500 | > 7.4 | 5.77 | > 62.5 | 6.70 | 
O=[N+]([O-])c1c(CS(=O)(=O)c2ccccc2)nc2c(-c3cccnc3)cc(Cl)cn12 | > 31300 | > 15.7 | 5.70 | > 136 | 6.64 | 
O=[N+]([O-])c1c(CS(=O)(=O)c2ccccc2)nc2c(-c3ccco3)cc(Cl)cn12 | > 3900 |  |  |  |  | 
O=[N+]([O-])c1c(CS(=O)(=O)c2ccccc2)nc2c(-c3ccc(CO)cc3)cc(Cl)cn12 | 13100 | 8.7 | 5.82 | 146 | 7.05 | 
O=[N+]([O-])c1c(CS(=O)(=O)c2ccccc2)nc2c(-c3ccccc3F)cc(Cl)cn12 | > 3900 |  |  |  |  | 
CCN(CC)c1ccc(-c2cc(Cl)cn3c([N+](=O)[O-])c(CS(=O)(=O)c4ccccc4)nc23)cc1 | > 15600 | > 6.2 | 5.60 | > 36.3 | 6.37 | 

— ChEMBL document CHEMBL4270592, “8-Aryl-6-chloro-3-nitro-2-(phenylsulfonylmethyl)imidazo[1,2-a]pyridines as potent antitrypanosomatid molecules bioactivated by type 1 nitroreductases” (Eur J Med Chem, 2018)
